Assay results as given in ChEMBL document CHEMBL1138359, “Syntheses of nicotinamide riboside and derivatives: effective agents for increasing nicotinamide adenine dinucleotide concentrations in mammalian cells” (J Med Chem, 2007).

What was measured:
[1] = Cell viability in mouse AB1 cells at 750 uM after 48 hrs by MTT assay relative to control; format: cell-based; settings: read-out: Activity
How it was run: (§1)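 Cells grown 24 h, then exposed to 750 µM compound for 48 h. Viability read by MTT assay and given as % of untreated control. Duplicate experiments.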

[2] = Cell viability in HEK293 cells at 750 uM after 48 hrs by MTT assay relative to control; format: cell-based; settings: human, read-out: Activity; how it was run: as §1
[3] = Cell viability in mouse Neuro 2a cells at 750 uM after 48 hrs by MTT assay relative to control; format: cell-based, N2a; settings: read-out: Activity; how it was run: as §1
[4] = Increase in NAD+ concentration in mouse AB1 cells at 750 uM after 24 hrs by isotope-dilution technique; format: functional
HEK293 [5] = experiment: Increase in NAD+ concentration in HEK293 cells at 750 uM after 24 hrs by isotope-dilution technique; format: functional, Homo sapiens
[6] = Increase in NAD+ concentration in mouse Neuro 2a cells at 750 uM after 24 hrs by isotope-dilution technique; format: functional, N2a
[7] = Cytotoxicity against mouse AB1 cells; format: cell-based
HEK293 [8] = experiment: Cytotoxicity against HEK293 cells; format: cell-based; settings: human
[9] = Cytotoxicity against mouse Neuro 2a cells; format: cell-based; settings: n2a
[10] = Increase in NAD+ concentration in mouse AB1 cells at 670 uM after 24 hrs by isotope-dilution technique relative to control; format: functional
How it was run: (§2)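 Cells exposed to 670 µM compound for 24 h. NAD+ was then quantified by an MS-based isotope-dilution method using an 18O standard and expressed relative to untreated controls. All cell experiments were run in duplicate.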

HEK293 [11] = experiment: Increase in NAD+ concentration in HEK293 cells at 670 uM after 24 hrs by isotope-dilution technique relative to control; format: functional, Homo sapiens; how it was run: as §2
[12] = Increase in NAD+ concentration in mouse Neuro 2a cells at 670 uM after 24 hrs by isotope-dilution technique relative to control; format: functional, N2a; how it was run: as §2

O=C(NCCO)c1ccc[n+]([C@@H]2O[C@H](CO)[C@@H](O)[C@H]2O)c1
viability at 48 h, 750 µM [1]: 101% | viability at 48 h, 750 µM [2]: 77% | viability at 48 h, 750 µM [3]: 51%

CCOC(=O)c1ccc[n+]([C@@H]2O[C@H](COC(C)=O)[C@@H](OC(C)=O)[C@H]2OC(C)=O)c1
Activity [4]: 130% | Activity (HEK293 [5]): 160% | Activity [6]: 260% | Activity [7]: Non-toxic | Activity (HEK293 [8]): Non-toxic | Activity [9]: Non-toxic

CNC(=O)c1ccc[n+]([C@@H]2O[C@H](CO)[C@@H](O)[C@H]2O)c1
viability at 48 h, 750 µM [1]: 79% | viability at 48 h, 750 µM [2]: 72% | viability at 48 h, 750 µM [3]: 76%

COC(=O)c1ccc[n+]([C@@H]2O[C@H](CO)[C@@H](O)[C@H]2O)c1
viability at 48 h, 750 µM [1]: 125% | viability at 48 h, 750 µM [2]: 94% | viability at 48 h, 750 µM [3]: 76%

O=C(O)c1ccc[n+]([C@@H]2O[C@H](CO)[C@@H](O)[C@H]2O)c1
Activity [10]: 1.5% | Activity (HEK293 [11]): 1.9% | Activity [12]: 1.7% | viability at 48 h, 750 µM [1]: 111% | viability at 48 h, 750 µM [2]: 92% | viability at 48 h, 750 µM [3]: 125%

CN(C)C(=O)c1ccc[n+]([C@@H]2O[C@H](CO)[C@@H](O)[C@H]2O)c1
viability at 48 h, 750 µM [1]: 132% | viability at 48 h, 750 µM [2]: 78% | viability at 48 h, 750 µM [3]: 35%

NC(=O)c1ccc[n+]([C@@H]2O[C@H](CO)[C@@H](O)[C@H]2O)c1 [NICOTINAMIDE RIBOSIDE]
viability at 48 h, 750 µM [1]: 123% | viability at 48 h, 750 µM [2]: 111% | viability at 48 h, 750 µM [3]: 107%

CCOC(=O)c1ccc[n+]([C@@H]2O[C@H](CO)[C@@H](O)[C@H]2O)c1
viability at 48 h, 750 µM [1]: 103% | viability at 48 h, 750 µM [2]: 92% | viability at 48 h, 750 µM [3]: 169%

CCNC(=O)c1ccc[n+]([C@@H]2O[C@H](CO)[C@@H](O)[C@H]2O)c1
viability at 48 h, 750 µM [1]: 57% | viability at 48 h, 750 µM [2]: 48% | viability at 48 h, 750 µM [3]: 38%

C=CCNC(=O)c1ccc[n+]([C@@H]2O[C@H](CO)[C@@H](O)[C@H]2O)c1
viability at 48 h, 750 µM [1]: 57% | viability at 48 h, 750 µM [2]: 78% | viability at 48 h, 750 µM [3]: 80%
